Assay results taken from the EternaBench riboswitch data.

System: MS2 coat protein
Test: apparent Kd, MS2 coat protein; higher = weaker binding; RNA-MaP array; FMN 200 µM where present
Procedure, shortened: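 Green signal was scaled to red-channel RNA signal and control-cluster median Fmax, and the apparent Kd was taken as the median of filtered per-cluster binding-curve fits. The binding series used SNAP-549-labelled MS2 coat protein from 0.7 or 1.5 nM, doubling to 3 µM, on designs transcribed by stalled E. coli RNA polymerase on Illumina sequencing-chip clusters. Each series ran without and then with constant ligand in 100 mM Tris-HCl pH 7.5, 80 mM KCl, 4 mM MgCl2, BSA, DTT, yeast tRNA and Tween-20.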

[1] = designed as: OFF switch for flavin mononucleotide, no ligand
[2] = ligand present: flavin mononucleotide, designed as: OFF switch for flavin mononucleotide
[3] = designed as: ON switch for flavin mononucleotide, no ligand
[4] = ligand present: flavin mononucleotide, designed as: ON switch for flavin mononucleotide

| Sequence | apparent Kd [1] | apparent Kd [2] | apparent Kd [3] | apparent Kd [4] |
| --- | --- | --- | --- | --- |
| GCUAGUGCAGGAUAUGCGUGGGAUGUUAUCCAUUUUCAUCUACAUGAGGAUCACCCAUGUAGAAGGGCACCCUU | 29.3 nM | 110 nM |  |  |
| GCUAUCGAACAGAAGGGACCGCGGCCGUGGCGGUCAGGAUAUGUAUGCAGUAGUGCCUACAUGAGGAUCACCCAUGUCCGCCGC |  |  | 629 nM | 218 nM |
| GCUAUCGGGUGAGGAUAUAUGAUUGUGAUUAAAAUAGAAGGCAUCUCAGAAGACAUGAGGAUCACCCAUGUAGUUAAGAUGGCA |  |  | 34.1 nM | 22.7 nM |
| GCUAUUACAGGAUAUCGUUGUUAUAACAUGAGGAUCACCCAUGUUCGGCUCGUGAUCCAGCGAGAAGGGUGGACGC | 71.7 nM | 73 nM |  |  |
| GCUCGAUGAGCUGUCUACAUGAGGAUCACCCAUGUAGAUGGGCAGGAUAUUUACGUGCUUUAUGUAGAGAAGGGCCCAUCGAGC |  |  |  | 28.8 nM |
| GCUGCAAAGUAAGGAUAUGCCUAGGAAACCUAGGCAGAAGGUACAUGAGGAUCACCCAUGUUAACUCAAAGAGAAUAAAGCAGC | 16.8 nM | 28.6 nM |  |  |
| GCUGCAUAGGCAGGAUAUGCAAGAAUUGAAAUAAAAUAUAAUAAAUGAACAUGAGGAUCACCCAUGUAGAAGGGCCUGUGCAGU | 20.8 nM | 21.4 nM |  |  |
| GCUGCAUAGUCAGGAUAUGCAACAUAAUAUACAAAAUAGUAUAUUAUGACAUGAGGAUCACCCAUGUAGAAGGGACUGUGCAGU | 19.3 nM | 19.9 nM |  |  |
| GCUGGUCGAGGAUAUACGUGACGUGCUUCGGCACGAGGUCUACAUGAGGAUCACCCAUGUAGAAGGCGACCAGC | 14.5 nM | 52.7 nM |  |  |
| GCUUUAUAGAUCCAUUUUAACAACAUGAGGAUCACCCAUGUGCAGGAUAUCGUUUGUUUUAUAUUCGAGAAGGGCAAAUUCAGC | 32.5 nM | 77.6 nM |  |  |
| GGAAAACAUGAGGAUCACCCAUGUGAGGAUAUCGAUGUCCAAAAACAAGUGCGGGACUCGAGAAGGCACUUGGA | 35 nM | 23.2 nM |  |  |
| GGAAAACAUGAGGAUCACCCAUGUGAGGAUAUCGAUGUCCAAAAACCCGUGCGGGACUCGAGAAGGCACUUGGA | 43.1 nM | 57 nM |  |  |
| GGAAAACAUGAGGAUCACCCAUGUGAGGAUAUCGAUGUCCAAAGAGAGGUGCGGGACUCGAGAAGGCACUUGGA | 45.9 nM | 50.2 nM |  |  |
| GGAAAACAUGAGGAUCACCCAUGUGAGGAUAUUGAAACAAACAAAACAAACAAACAAACAAGAAGGCACAGGAA | 26.1 nM | 25.5 nM |  |  |
| GGAAACUACGAGAAGGACAUGUGGUCCUUCAGUUACAUGAGGAUCACCCAUGUAGGAUAUCGUAGUUUCAGGAUCGUGAGAUCA | 33.2 nM | 10.7 nM |  |  |
| GGAAACUACGAGAAGGACAUGUGGUCCUUCAGUUACAUGAGGAUCACCCAUGUAGGAUAUCGUAGUUUCAGGAUCGUGAGAUCG | 35.6 nM | 9.39 nM |  |  |
| GGAACGAUCAUCAUUGAACAUGAGGAUCACCCAUGUACGAUGUAGGAUAUAUACCCGGUCAAGGUAUAGAAGGACAGGGUACAG | 18.6 nM | 55.4 nM |  |  |
| GGAAUAUUUACAGGAUAUCAUUUGUAAAUUCGAUGAGAAGGGUAGAUGUCUUACACGACUUGUUACAUGAGGAUCACCCAUGUU |  |  | 43.3 nM | 33.3 nM |
| GGACAUGGGAAACCACAUGGAGAUAAGGAUAUAUAGAUGACAUGAGGAUCACCCAUGUAUGGCGAAUAGAAGGUAUGAGUGUGA |  |  | 153 nM | 16.2 nM |
| GGACAUUUACAGAAGGGCAAAUUUUAUAUUGAAUAUUUAGUUCUGAUUUGCAGGAUAUGUUUUACAUGAGGAUCACCCAUGUCC |  |  | 59.9 nM | 27.9 nM |
| GGACAUUUACAGAAGGGCAAUUUAUUUAUUGAUUAUUUAGUUCUGUUUUGCAGGAUAUGUAAUACAUGAGGAUCACCCAUGUCC |  |  | 188 nM | 74 nM |

| Sequence | apparent Kd [1] | apparent Kd [2] | apparent Kd [3] | apparent Kd [4] |
| --- | --- | --- | --- | --- |
| GGACGAAGUGUGAGGAUAUGCUGGUCCUUGGAUCAGCAGAAGGCACAUGAGGAUCACCCAUGUGGUAAACGUCC | 114 nM | 746 nM |  |  |
| GGACGACACAUGAACAUGAGGAUCACCCAUGUAAAUUCUCAUGAGGAUAUGGAUCCUAAUUGGAUCCAGAAGGCGUGGUCGUCC |  |  | 961 nM | 507 nM |
| GGACGGUUAGUGAGGAUAUGCUCUACCUCGGUAGAGCAGAAGGCACAUGAGGAUCACCCAUGUGAAAACUGUUC | 16.6 nM | 21.2 nM |  |  |
| GGACGUCAGAUUAACAUGAGGAUCACCCAUGUCUUUUGACAUGAGGAUAUCGAUCCUAAUUGGAUCGAGAAGGCAUGGACGUCC |  |  | 1180 nM | 96.8 nM |
| GGACGUGUCGUUUACAUGAGGAUCACCCAUGUCGAUGGACAUGAGGAUAUGGAUCCGAAUCGGAUCCAGAAGGCAUGCACGUCC |  |  | 85.3 nM | 18.9 nM |
| GGACUGGACUAGAAGGGUGAUGCGCUCGCAGACACAGGAUAUAGUCACAUGAGGAUCACCCAUGUCGGUCCAUGUAAAGAAACU |  |  | 20.2 nM | 14.8 nM |
| GGACUUCCUGAGGAUAUUGUAUCACCUGAUUGAUAAGAAGGCAGAACAUGAGGAUCACCCAUGUGGGUACUCGG | 136 nM | 125 nM |  |  |
| GGAGACCUCACAGGAUAUGCUGGACUUUGUCCAGCAGAAGGGUGAAAACAUGAGGAUCACCCAUGUAUGGUCUCCAAAUUUAAA |  |  | 200 nM | 13.2 nM |
| GGAGACCUCACAGGAUAUGCUGGACUUUGUCCAGCAGAAGGGUGACUAAACAUGAGGAUCACCCAUGUGGUCUCCAAAUUUAAU |  |  | 740 nM | 68.2 nM |
| GGAGACCUCACAGGAUAUGCUGGACUUUGUCCAGCAGAAGGGUGGACAUGAGGAUCACCCAUGUGGUCUUCCAAAAUAUUUAAU |  |  | 728 nM | 139 nM |
| GGAGCAACAUGAGGAUCACCCAUGUAGGAUAUCGCUAUUGUAAUCAUGAAACAUGAUUACAAUAGCGAGAAGGACAUAUGCUUU | 9.32 nM | 11.9 nM |  |  |
| GGAGCACAUCAAUACAUGAGGAUCACCCAUGUCGAAUGAUAUGAGGAUAUGCAUCGGAAAACGAUGUAGAAGGCAUAGUGCUCC |  |  | 15.6 nM | 6.27 nM |
| GGAGCACGCACAGGAUAUCCGGCGGCGCUCGUCGGAGAAGGGUGACAUGAGGAUCACCCAUGUACGUGCAACUCAGUUUGAGUG |  |  | 95.6 nM | 40.4 nM |
| GGAGCCCAGUCAGGAUAUGUAACGCUUAGGCUGUUACAUGAGGAUCACCCAUGUUUCACCGUGAAACAGAAGGGACAUUUGGCU |  |  | 382 nM | 122 nM |
| GGAGCGGAAGGAUAUGCUGCGGGAUUGAAUGGAAAGAAAAUACAUGAGGAUCACCCAUGUAGAAGGUCCGUGAA | 18.2 nM | 54.2 nM |  |  |
| GGAUAGGACAGAGGAUAUACGUGCUAGAGAUACUAACAAAAUUUCCUCACAUGAGGAUCACCCAUGUAGAAGGCUGUCCUAUCG | 193 nM | 187 nM |  |  |
| GGAUAGGACAGAGGAUAUACGUGCUAGAGAUACUAGCAAAAUUACCUCACAUGAGGAUCACCCAUGUAGAAGGCUGUCCUAUCG | 5.29 nM | 60.6 nM |  |  |
| GGAUAGGACAGAGGAUAUACGUGCUAGAGAUACUAGCAAAAUUUCCUCACAUGAGGAUCACCCAUGUAGAAGGCUGACCUAUCG | 14.9 nM | 412 nM |  |  |
| GGAUAGGACAGAGGAUAUACGUGCUAGAGAUACUAGCAUAAUUUCCUCACAUGAGGAUCACCCAUGUAGAAGGCUGUCCUAUCG | 6.78 nM | 46.7 nM |  |  |
| GGAUAGGACAGAGGAUAUACGUGCUAGAGAUACUAGUAAAAUUUCCUCACAUGAGGAUCACCCAUGUAGAAGGCUGUCCUAUCG | 36.1 nM | 684 nM |  |  |
| GGAUAGGACAGAGGAUAUACGUGCUAGAGAUACUGGCAAAAUUUCCUCACAUGAGGAUCACCCAUGUAGAAGGCUGUCCUAUCG | 16.6 nM | 374 nM |  |  |
